Assay results as given in ChEMBL document CHEMBL3272228, “Antimalarial activity of some novel derivatives of 2,4-diamino-5(p-chlorophenyl)-6-ethylpyrimidine (pyrimethamine)” (J Med Chem, 1976).
Calls of active or inactive are those of the source. No cut-off for these calls is given here.

Legend:
[1] = tested on: Plasmodium gallinaceum; assay: Antimalarial activity against Plasmodium gallinaceum infected in chicks assessed as increase in host survival; type: functional, organism-based
Procedure, shortened: (§1)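 P. gallinaceum in chicks given doses of 100–160 mg/kg. Activity is expressed as T/C, the increase in survival time in days.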

[2] = tested on: Plasmodium berghei; assay: Antimalarial activity against Plasmodium berghei KBG13 infected in mouse assessed as increase in host mean survival time at 640 mg/kg; type: functional
Procedure, shortened: (§2)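 Mice infected with Plasmodium berghei strain KBG 13. Five mice per dose group, with doses up to 640 mg/kg. Read-out is the increase in mean survival time in days, with cured/treated counts recorded. The minimum active dose is the lowest dose showing activity, and survival gain is also reported at that dose.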

[3] = tested on: Plasmodium berghei; assay: Antimalarial activity against Plasmodium berghei KBG13 infected in mouse assessed as minimum dose required for activity; type: functional; details: for minimal effective dose: read-out: MED
Procedure, shortened: (§3)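 P. berghei strain KBG 13 in mice, groups of five treated, doses up to 640 mg/kg. Scored as increase in mean survival time in days over controls and as cured/treated. Reported values are the lowest dose giving any cure and the lowest dose showing activity.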

[4] = tested on: Plasmodium berghei; assay: Antimalarial activity against Plasmodium berghei KBG13 infected in mouse assessed as increase in host mean survival time at minimum dose; type: functional; procedure, shortened: as §2
[5] = tested on: Plasmodium gallinaceum; assay: Antimalarial activity against Plasmodium gallinaceum infected in chicks assessed as increase in host survival at 120 mg/kg; type: functional, organism-based; design: dose 120 mg/kg; procedure, shortened: as §1
[6] = tested on: Plasmodium berghei; assay: Antimalarial activity against Plasmodium berghei KBG13 infected in mouse assessed as minimum dose required for disease cures; type: functional; procedure, shortened: as §3
[7] = tested on: Mus musculus; assay: Toxicity in mouse infected with Plasmodium berghei KBG13 assessed as animal death at 640 mg/kg; type: organism-based; design: dose 640 mg/kg; details: in vivo
[8] = tested on: Plasmodium berghei; assay: Antimalarial activity against Plasmodium berghei KBG13 infected in mouse assessed as disease cures at 640 mg/kg; type: functional, organism-based; design: dose 640 mg/kg; procedure, shortened: as §3
[9] = tested on: Plasmodium gallinaceum; assay: Antimalarial activity against Plasmodium gallinaceum infected in chicks assessed as increase in host survival time at 100 to 160 mg/kg; type: functional; details: dose mg/kg 100-160
Procedure, shortened: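 Chicks infected with Plasmodium gallinaceum, in limited testing at doses of 100-160 mg/kg. Activity is expressed as T/C in days of survival at the respective dose levels.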

[10] = organism: Mus musculus; assay: Toxicity in mouse infected with Plasmodium berghei KBG13 assessed as animal death at 2 times minimum curative dose; type: organism-based; details: in vivo
[11] = organism: Mus musculus; assay: Toxicity in mouse infected with Plasmodium berghei KBG13 assessed as animal death at 4 times minimum curative dose; type: organism-based; details: in vivo

Structure (SMILES) | minimal effective dose [3] [mg/kg] | MST [4] [days] | MCD [6] [mg/kg] | Activity [8] | further results
CCN(CC)CCCC(C)NC(C)c1nc(N)nc(N)c1-c1ccc(Cl)cc1 (configuration not stated) | – | – | – | – | Activity [1]: inactive
C/C(=N/N)c1nc(N)nc(N)c1-c1ccc(Cl)cc1 | 160 | 8.4 | – | – | MST [2]: 14.8 days
C/C(c1nc(N)nc(N)c1-c1ccc(Cl)cc1)=[N+](\C)[O-] | 160 | 3.1 | 640 | – | Activity [5]: inactive
CC(=O)c1nc(N)nc(N)c1-c1ccc(Cl)cc1 | 80 | 5.9 | 320 | – | Activity [7]: Toxic
CC(=O)NC(C)c1nc(N)nc(N)c1-c1ccc(Cl)cc1 (racemic) | – | – | – | inactive | Activity [6]: inactive; Activity [3]: inactive; Activity [4]: inactive
CC(O)c1nc(N)nc(N)c1-c1ccc(Cl)cc1 (racemic) | 80 | 4.7 | – | Active | MST [9]: 5.4 days
C/C(=N/O)c1nc(N)nc(N)c1-c1ccc(Cl)cc1 | 160 | 3.4 | – | – | MST [2]: 5.4 days
CCc1nc(N)nc(N)c1-c1ccc(Cl)cc1 [PYRIMETHAMINE] | – | – | 40 | – | Activity [10]: Toxic
CC(N)c1nc(N)nc(N)c1-c1ccc(Cl)cc1 (configuration not stated) | – | – | – | inactive | Activity [6]: inactive; Activity [3]: inactive; Activity [4]: inactive
CN/N=C(\C)c1nc(N)nc(N)c1-c1ccc(Cl)cc1 | – | – | – | – | Activity [7]: Toxic; Activity [6]: inactive; Activity [3]: inactive; Activity [4]: inactive
C/C(=N\N(C)C)c1nc(N)nc(N)c1-c1ccc(Cl)cc1 | 40 | 3.8 | 320 | – | Activity [7]: Toxic
CCOC(C)(OCC)c1nc(N)nc(N)c1-c1ccc(Cl)cc1 | 20 | 3.5 | 160 | Active | MST [9]: 5.4 days; Activity [11]: Non-toxic
COC(C)(OC)c1nc(N)nc(N)c1-c1ccc(Cl)cc1 | 40 | 4.5 | 320 | Active | MST [9]: 5.4 days
C/C(=N\NC(=N)N)c1nc(N)nc(N)c1-c1ccc(Cl)cc1 | – | – | – | inactive | Activity [6]: inactive; Activity [3]: inactive; Activity [4]: inactive
